# Source: ChEMBL document CHEMBL3124843, “Synthesis, cytostatic, antimicrobial, and anti-HCV activity of 6-substituted 7-(het)aryl-7-deazapurine ribonucleosides” (J Med Chem, 2014)
# Activity calls are given as the source filed them. How the calls were made is not given here.
# Experiments:
# K562 [1] = experiment: Cytostatic activity against paclitaxel-resistant human K562 cells after 72 hrs by MTT assay; format: functional, cell-based; conditions: K562, 72 h
# Outline: (§1)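 IC50 is the concentration that cuts cell growth by 50%, read by quantitative metabolic MTT staining after a 3-day treatment. The resistant sublines were made by raising the concentration of the cytotoxic drug step by step. CEM-DNR-bulk (daunorubicin-selected) stably overexpresses mrp-1. K562-TAX (paclitaxel-selected) expresses only mdr-1. HCT116p53−/− carries null p53 alleles. BJ and MRC-5 are nonmalignant fibroblasts.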
# BJ = experiment: Cytostatic activity against human BJ cells after 72 hrs by MTT assay; format: ADME, cell-based; outline: as §1
# Enterococcus faecalis = experiment: Antibacterial activity against Enterococcus faecalis CCM 4224 after 24 hrs; format: functional, organism-based
# A549 = experiment: Cytostatic activity against human A549 cells after 72 hrs by MTT assay; format: functional, cell-based; conditions: A549, 72 h; outline: as §1
# CCRF-CEM = experiment: Cytostatic activity against human CCRF-CEM cells after 72 hrs by MTT assay; format: functional, cell-based; outline: as §1
# [2] = Cytostatic activity against human CEM-DNR-bulk cells after 72 hrs by MTT assay; format: functional, cell-based; outline: as §1
# Staphylococcus aureus [3] = experiment: Antibacterial activity against Staphylococcus aureus CCM 3953 after 24 hrs; format: functional, organism-based
# [4] = Cytotoxicity against human HuH7 cells infected with Hepatitis C virus subtype 2a; format: cell-based, Huh-7
# [5] = Cytotoxicity against human HuH7 cells infected with Hepatitis C virus subtype 1b; format: cell-based, Huh-7
# HepG2 = experiment: Antiproliferative activity against human HepG2 cells after 72 hrs by XTT assay; format: functional, cell-based; conditions: HepG2, 72 h
# HCT-116 [6] = experiment: Cytostatic activity against p53-deficient human HCT116 cells after 72 hrs by MTT assay; format: functional, cell-based; conditions: HCT-116, 72 h; outline: as §1
# Pichia kudriavzevii = experiment: Antifungal activity against Candida crusei after 48 hrs; format: functional, organism-based
# Hepatitis C virus [7] = experiment: Antiviral activity against Hepatitis C virus subtype 1b infected in human HuH7 cells; format: functional, organism-based, Hepacivirus hominis; conditions: genotype 1b, Huh-7
# Escherichia coli [8] = experiment: Antibacterial activity against multi-resistant Escherichia coli C/16702 after 24 hrs; format: functional, organism-based
# MRC5 = experiment: Cytostatic activity against human MRC5 cells after 72 hrs by MTT assay; format: ADME, cell-based; conditions: MRC5, 72 h; outline: as §1
# Staphylococcus aureus [9] = experiment: Antibacterial activity against methicillin-resistant Staphylococcus aureus MRSA 4591 after 24 hrs; format: functional, organism-based
# K562 [10] = experiment: Cytostatic activity against human K562 cells after 72 hrs by MTT assay; format: functional, cell-based; conditions: K562, 72 h; outline: as §1
# HCT-116 [11] = experiment: Cytostatic activity against human HCT116 cells after 72 hrs by MTT assay; format: functional, cell-based; conditions: HCT-116, 72 h; outline: as §1
# Escherichia coli [12] = experiment: Antibacterial activity against Escherichia coli CCM 3954 after 24 hrs; format: functional, organism-based
# Candida parapsilosis = experiment: Antifungal activity against Candida parapsilosis after 48 hrs; format: functional, organism-based
# Pseudomonas aeruginosa [13] = experiment: Antibacterial activity against multi-resistant Pseudomonas aeruginosa A/16575 after 24 hrs; format: functional, organism-based
# [14] = Antiproliferative activity against human HeLaS3 cells after 72 hrs by XTT assay; format: functional, cell-based; conditions: HeLa S3, 72 h
# Outline: (§2)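 Antiproliferative test on HL-60 promyelocytic leukemia and HeLa S3 cervical carcinoma cells growing in liquid suspension.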
# HL-60 = experiment: Antiproliferative activity against human HL60 cells after 72 hrs by XTT assay; format: functional, cell-based; conditions: HL-60, 72 h; outline: as §2
# [15] = test system: Staphylococcus haemolyticus; experiment: Antibacterial activity against methicillin-resistant Staphylococcus haemolyticus A/16568 after 24 hrs; format: functional, organism-based
# Hepatitis C virus [16] = experiment: Antiviral activity against Hepatitis C virus subtype 2a infected in human HuH7 cells; format: functional, organism-based, Hepacivirus hominis; conditions: genotype 2a, Huh-7
# Candida tropicalis = experiment: Antifungal activity against Candida tropicalis after 48 hrs; format: functional, organism-based
# Candida albicans = experiment: Antifungal activity against Candida albicans after 48 hrs; format: functional, organism-based
# Pseudomonas aeruginosa [17] = experiment: Antibacterial activity against Pseudomonas aeruginosa CCM 3955 after 24 hrs; format: functional, organism-based
Structure (SMILES),IC50 (K562 [1]) [µM],IC50 (BJ) [µM],Activity (Enterococcus faecalis),IC50 (A549) [µM],IC50 (CCRF-CEM) [µM],IC50 [2] [µM],Activity (Staphylococcus aureus [3]),CC50 [4] [µM],CC50 [5] [µM],IC50 (HepG2) [µM],IC50 (HCT-116 [6]) [µM],Activity (Pichia kudriavzevii),EC50 (Hepatitis C virus [7]) [µM],Activity (Escherichia coli [8]),IC50 (MRC5) [µM],Activity (Staphylococcus aureus [9]),IC50 (K562 [10]) [µM],IC50 (HCT-116 [11]) [µM],Activity (Escherichia coli [12]),Activity (Candida parapsilosis),other results
Nc1nc(N)c2c(-c3ccsc3)cn([C@@H]3O[C@H](CO)[C@@H](O)[C@H]3O)c2n1,> 20,> 100,inactive,> 100,> 20,> 20,inactive,> 44,> 44,> 20,> 20,inactive,> 44,inactive,> 100,inactive,> 20,> 20,inactive,inactive,Activity (Pseudomonas aeruginosa [13]): inactive; IC50 [14]: > 20 µM; IC50 (HL-60): > 20 µM; Activity [15]: inactive; EC50 (Hepatitis C virus [16]): > 44 µM; Activity (Candida tropicalis): inactive; Activity (Candida albicans): inactive; Activity (Pseudomonas aeruginosa [17]): inactive
COc1nc(N)nc2c1c(-c1cc3ccccc3o1)cn2[C@@H]1O[C@H](CO)[C@@H](O)[C@H]1O,15.5,25.6,inactive,> 20,12.7,16.7,inactive,> 44,> 44,> 20,> 20,inactive,8.98,inactive,22.7,inactive,14.6,> 20,inactive,inactive,Activity (Pseudomonas aeruginosa [13]): inactive; IC50 [14]: > 20 µM; IC50 (HL-60): > 20 µM; Activity [15]: inactive; EC50 (Hepatitis C virus [16]): 20.7 µM; Activity (Candida tropicalis): inactive; Activity (Candida albicans): inactive; Activity (Pseudomonas aeruginosa [17]): inactive
C#Cc1cn([C@@H]2O[C@H](CO)[C@@H](O)[C@H]2O)c2ncnc(SC)c12,0.07,68.6,inactive,0.14,> 20,0.11,inactive,> 44,> 44,> 15,0.09,inactive,0.21,inactive,> 100,inactive,0.03,0.03,inactive,inactive,Activity (Pseudomonas aeruginosa [13]): inactive; IC50 [14]: 0.11 µM; IC50 (HL-60): 0.05 µM; Activity [15]: inactive; EC50 (Hepatitis C virus [16]): > 44 µM; Activity (Candida tropicalis): inactive; Activity (Candida albicans): inactive; Activity (Pseudomonas aeruginosa [17]): inactive
Cc1ncnc2c1c(-c1cccs1)cn2[C@@H]1O[C@H](CO)[C@@H](O)[C@H]1O,> 20,> 100,inactive,> 20,> 20,> 20,inactive,> 44,> 44,> 15,> 20,inactive,6.67,inactive,> 100,inactive,> 20,> 20,inactive,inactive,Activity (Pseudomonas aeruginosa [13]): inactive; IC50 [14]: > 15 µM; IC50 (HL-60): 5.73 µM; Activity [15]: inactive; EC50 (Hepatitis C virus [16]): > 44 µM; Activity (Candida tropicalis): inactive; Activity (Candida albicans): inactive; Activity (Pseudomonas aeruginosa [17]): inactive
